Data as given in ChEMBL document CHEMBL4270643, “Structure-based drug design: Synthesis and biological evaluation of quinazolin-4-amine derivatives as selective Aurora A kinase inhibitors” (Eur J Med Chem, 2018).

What was measured:
[1] = target: T1, Aurora kinase A (Homo sapiens, UniProt O14965); assay: Inhibition of Aurora A (unknown origin) using FAM-labelled peptide as substrate pretreated for 10 mins followed by substrate addition and measured after 60 mins by fluorescence assay
T1 sequence (O14965 whole entry): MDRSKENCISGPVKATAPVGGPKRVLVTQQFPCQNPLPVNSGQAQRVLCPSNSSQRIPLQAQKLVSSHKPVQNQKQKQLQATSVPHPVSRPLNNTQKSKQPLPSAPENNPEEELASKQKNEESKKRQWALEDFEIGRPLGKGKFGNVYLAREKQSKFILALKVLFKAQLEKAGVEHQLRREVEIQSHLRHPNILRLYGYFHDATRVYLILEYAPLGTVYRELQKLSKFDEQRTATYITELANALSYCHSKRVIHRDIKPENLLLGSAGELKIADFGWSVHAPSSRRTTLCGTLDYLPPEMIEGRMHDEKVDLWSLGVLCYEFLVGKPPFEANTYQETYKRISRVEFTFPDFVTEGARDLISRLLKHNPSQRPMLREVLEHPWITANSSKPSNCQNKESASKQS
Procedure, shortened: (§1)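 Kinase IC50 values are the mean of at least two independent experiments; selectivity is the Aurora A/B ratio of these IC50s.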

[2] = target: Aurora kinase B (Homo sapiens, UniProt Q96GD4); assay: Inhibition of Aurora B (unknown origin) using FAM-labelled peptide as substrate pretreated for 10 mins followed by substrate addition and measured after 60 mins by fluorescence assay; procedure, shortened: as §1
[3] = species on record: Homo sapiens; assay: Selectivity ratio of IC50 for Aurora B (unknown origin) to IC50 for Aurora A (unknown origin)
[4] = tested on: K562; assay: Antiproliferative activity against human K562 cells after 48 hrs by CCK8 assay; assay type: functional, cell-based
[5] = tested on: MCF7; assay: Antiproliferative activity against human MCF7 cells after 48 hrs by CCK8 assay; assay type: functional, cell-based
[6] = tested on: HeLa; assay: Antiproliferative activity against human HeLa cells after 48 hrs by CCK8 assay; assay type: functional, cell-based
[7] = tested on: DU-145; assay: Antiproliferative activity against human DU145 cells after 48 hrs by CCK8 assay; assay type: functional, cell-based; details: DU-145, 48 h
[8] = tested on: MOLT-4; assay: Antiproliferative activity against human MOLT4 cells after 48 hrs by CCK8 assay; assay type: functional, cell-based
[9] = tested on: MDA-MB-231; assay: Antiproliferative activity against human MDA-MB-231 cells after 48 hrs by CCK8 assay; assay type: functional, cell-based; details: MDA-MB-231, 48 h
[10] = tested on: SK-BR-3; assay: Antiproliferative activity against human SKBR3 cells after 48 hrs by CCK8 assay; assay type: functional, cell-based
[11] = Homo sapiens, K562, 48 h, read-out: IC50
[12] = Homo sapiens, MCF7, 48 h, read-out: IC50
[13] = Homo sapiens, HeLa, 48 h, read-out: IC50
[14] = Homo sapiens, MOLT-4, 48 h, read-out: IC50
[15] = Homo sapiens, SK-BR-3, 48 h, read-out: IC50

Chain of Aurora kinase B (Q96GD4 whole entry): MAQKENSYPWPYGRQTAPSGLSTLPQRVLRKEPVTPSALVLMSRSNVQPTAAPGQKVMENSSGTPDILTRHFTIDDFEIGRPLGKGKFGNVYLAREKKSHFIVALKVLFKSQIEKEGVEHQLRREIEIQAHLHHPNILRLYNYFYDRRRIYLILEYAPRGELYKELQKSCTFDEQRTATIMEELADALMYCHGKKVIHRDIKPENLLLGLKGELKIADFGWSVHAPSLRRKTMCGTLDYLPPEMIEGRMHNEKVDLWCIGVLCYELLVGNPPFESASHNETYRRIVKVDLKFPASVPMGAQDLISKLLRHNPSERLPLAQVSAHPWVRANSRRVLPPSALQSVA

Cc1cc(Nc2nc(-c3ccc4ccccc4c3)nc3ccccc23)n[nH]1
IC50 [1]: 0.128 µM
IC50 [2]: 5.07 µM
Ratio IC50 [3]: 40
IC50 [4, 11]: 15 µM
IC50 [5, 12]: > 30 µM
IC50 [6, 13]: 3.75 µM
IC50 [7]: 10.4 µM
IC50 [8, 14]: 10.4 µM
IC50 [9]: 11 µM
IC50 [10, 15]: 7.15 µM

CN1CCN(c2ccc3c(Nc4cc[nH]n4)nc(-c4ccccc4)nc3c2)CC1
IC50 [1]: 5.95 µM
IC50 [2]: 14.4 µM
Ratio IC50 [3]: 2.4
IC50 [4, 11]: 6.75 µM
IC50 [5, 12]: 7.88 µM
IC50 [6, 13]: 7.85 µM
IC50 [7]: 5.27 µM
IC50 [9]: 3.98 µM
IC50 [10, 15]: 6.12 µM

Cc1ccc(C(=O)c2nc(Nc3cc(C)[nH]n3)c3ccc(Cl)cc3n2)cc1
IC50 [1]: 1.3 µM
IC50 [2]: > 100 µM
Ratio IC50 [3]: > 77
IC50 ([4]; k562): Not Active
IC50 ([5]; mcf7): Not Active
IC50 ([6]; hela): Not Active
IC50 [7]: 16 µM
IC50 [9]: > 30 µM
IC50 ([10]; sk-br-3): Not Active

COc1ccc(C(=O)c2nc(Nc3cc(C)[nH]n3)c3ccc(Cl)cc3n2)cc1
IC50 [1]: 0.744 µM
IC50 [2]: > 100 µM
Ratio IC50 [3]: > 134
IC50 ([4]; k562): Not Active
IC50 ([5]; mcf7): Not Active
IC50 [6, 13]: > 30 µM
IC50 [7]: 12.5 µM
IC50 [9]: 12.3 µM
IC50 ([10]; sk-br-3): Not Active

Cc1cc(Nc2nc(-c3ccccc3)nc3ccccc23)[nH]n1
IC50 [1]: 0.028 µM
IC50 [2]: 0.858 µM

COc1cccc(OC)c1C(=O)c1nc(Nc2cc(C)[nH]n2)c2ccc(N3CCC(C(=O)OC(C)(C)C)CC3)cc2n1
IC50 [1]: 0.217 µM
IC50 [2]: > 60 µM
Ratio IC50 [3]: > 276
IC50 [4, 11]: 0.373 µM
IC50 [5, 12]: 1.51 µM
IC50 [6, 13]: 0.526 µM
IC50 [7]: 3.61 µM
IC50 [9]: 1.38 µM
IC50 [10, 15]: 2.75 µM

Cc1cc(Nc2nc(-c3ccccc3)nc3ccccc23)n[nH]1
Ratio IC50 [3]: 30
IC50 [4, 11]: 2.99 µM
IC50 [5, 12]: 6.16 µM
IC50 [6, 13]: 0.883 µM
IC50 [7]: 7.99 µM
IC50 [8, 14]: 5.15 µM
IC50 [9]: 2.88 µM
IC50 [10, 15]: 2.54 µM

Cc1cc(Nc2nc(-c3ccccc3)nc3cc(N4CCN(C)CC4)ccc23)n[nH]1
IC50 [1]: 0.01 µM
IC50 [2]: 0.27 µM
Ratio IC50 [3]: 30
IC50 [4, 11]: 0.191 µM
IC50 [5, 12]: 0.654 µM
IC50 [6, 13]: 0.179 µM
IC50 [7]: 0.409 µM
IC50 [8, 14]: 0.149 µM
IC50 [9]: 0.142 µM
IC50 [10, 15]: 2.49 µM

Cc1cc(Nc2nc(C(C)C)nc3ccccc23)n[nH]1
IC50 [1]: 0.103 µM
IC50 [2]: 1.15 µM
Ratio IC50 [3]: 11
IC50 [4, 11]: 3.92 µM
IC50 [5, 12]: 10.7 µM
IC50 [6, 13]: 2.81 µM
IC50 [7]: 7.43 µM
IC50 [9]: 4.8 µM
IC50 [10, 15]: 11.9 µM

Cc1cc(Nc2nc(-c3ccccc3)nc3c([N+](=O)[O-])cccc23)n[nH]1
IC50 [1]: 0.174 µM
IC50 [2]: 4.59 µM
Ratio IC50 [3]: 26
IC50 [4, 11]: 6.43 µM
IC50 [5, 12]: 4.53 µM
IC50 [6, 13]: 2.46 µM
IC50 [7]: 6.62 µM
IC50 [8, 14]: 6.48 µM
IC50 [9]: 3.47 µM
IC50 [10, 15]: 4.59 µM

COc1cccc2c(Nc3cc(C)[nH]n3)nc(-c3ccccc3)nc12
IC50 [1]: 0.025 µM
IC50 [2]: 0.547 µM
Ratio IC50 [3]: 21
IC50 [4, 11]: 2.3 µM
IC50 [5, 12]: 4.17 µM
IC50 [6, 13]: 0.817 µM
IC50 [7]: 6.36 µM
IC50 [8, 14]: 2.86 µM
IC50 [9]: 1.9 µM
IC50 [10, 15]: 1.85 µM

Cc1cc(Nc2nc(-c3ccccc3)nc3cc(F)ccc23)n[nH]1
IC50 [1]: 0.072 µM
IC50 [2]: 6.28 µM
Ratio IC50 [3]: 88
IC50 [4, 11]: > 30 µM
IC50 [5, 12]: > 30 µM
IC50 [6, 13]: 9.7 µM
IC50 [7]: > 30 µM
IC50 ([8]; molt-4): Not Active
IC50 [9]: 11.2 µM
IC50 [10, 15]: 10.7 µM

Cc1cc(Nc2nc(-c3ccccc3)nc3cc(Cl)ccc23)n[nH]1
IC50 [1]: 0.132 µM
IC50 ([4]; k562): Not Active
IC50 [5, 12]: > 30 µM
IC50 [6, 13]: > 30 µM
IC50 [7]: > 30 µM
IC50 ([8]; molt-4): Not Active
IC50 [9]: > 30 µM
IC50 ([10]; sk-br-3): Not Active

Cc1cc(Nc2nc(C(=O)c3ccccc3)nc3ccccc23)n[nH]1
IC50 [1]: 0.188 µM
IC50 [2]: 11.5 µM
Ratio IC50 [3]: 61
IC50 [4, 11]: > 30 µM
IC50 [5, 12]: > 30 µM
IC50 [6, 13]: 5.22 µM
IC50 [7]: > 30 µM
IC50 [8, 14]: 8.82 µM
IC50 [9]: 17 µM
IC50 [10, 15]: 14.7 µM

Cc1cc(Nc2nc(-c3ccccc3)nc3cc(N4CCC(C(=O)O)CC4)ccc23)n[nH]1
IC50 [1]: 0.006 µM
IC50 [2]: 0.127 µM
Ratio IC50 [3]: 20
IC50 [4, 11]: 5.52 µM
IC50 [5, 12]: 6.04 µM
IC50 [6, 13]: 1.86 µM
IC50 [7]: 21.5 µM
IC50 [8, 14]: 2.2 µM
IC50 [9]: 10.5 µM
IC50 [10, 15]: 16.3 µM

COc1ccc2c(Nc3cc(C)[nH]n3)nc(-c3ccccc3)nc2c1
IC50 [1]: 0.034 µM
IC50 [2]: 0.773 µM
Ratio IC50 [3]: 22
IC50 [4, 11]: 2.12 µM
IC50 [5, 12]: 3.6 µM
IC50 [6, 13]: 1.31 µM
IC50 [7]: 4.73 µM
IC50 [8, 14]: 1.2 µM
IC50 [9]: 1.32 µM
IC50 [10, 15]: 2.03 µM

COc1cccc2c(Nc3cc(C)[nH]n3)nc(Cc3ccccc3)nc12
IC50 [1]: 0.041 µM
IC50 [2]: 0.893 µM
Ratio IC50 [3]: 22
IC50 [4, 11]: 1.44 µM
IC50 [5, 12]: 6.28 µM
IC50 [6, 13]: 1.45 µM
IC50 [7]: > 10 µM
IC50 [8, 14]: 4.81 µM
IC50 [9]: 2.62 µM
IC50 [10, 15]: 2.72 µM

Cc1cc(Nc2nc(-c3ccccc3)nc3cc([N+](=O)[O-])ccc23)n[nH]1
IC50 [1]: 0.325 µM
IC50 [2]: > 100 µM
Ratio IC50 [3]: > 308
IC50 [4, 11]: 12 µM
IC50 [5, 12]: > 30 µM
IC50 [6, 13]: 10.1 µM
IC50 [7]: 7.36 µM
IC50 [9]: 9.83 µM
IC50 [10, 15]: 8.86 µM

Cc1cc(Nc2nc(Cc3ccccc3)nc3ccccc23)n[nH]1
IC50 [1]: 0.069 µM
IC50 [2]: 1.27 µM
Ratio IC50 [3]: 18
IC50 [4, 11]: 2.29 µM
IC50 [5, 12]: 13.3 µM
IC50 [6, 13]: 1.52 µM
IC50 [7]: 4.44 µM
IC50 [8, 14]: 5.79 µM
IC50 [9]: 3.12 µM
IC50 [10, 15]: 9.1 µM
